Laboratory results from article PMC4100325 (Journal of toxicology and environmental health. Part A, 2014).

How the values were obtained:
[1] = liver/body weight ratio after subchronic gavage exposure; assay type: in vivo, B6C3F1 male mice; conditions: mean ± SD
Summary of the method: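 Male B6C3F1 mice arrived at 6 weeks (~20 g) and were given test compound or water vehicle (pH 7) by daily gavage for 13 weeks, 6/group. Body weights were taken weekly. Animals were killed 24 hr after the last dose (CO2, cervical dislocation) and livers were weighed. Data are means ± S.D.; one-way ANOVA with Tukey post-hoc test.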

[2] = tested on: superoxide anion (SA) production in the livers of mice; assay: superoxide anion; assay type: in vivo, B6C3F1 male mice; conditions: for slope of regression SA vs Dose: SA as nmoles cytochrome c reduced/ min/ mg protein, dose mg/kg/day; for effect on SA production in livers: gavage daily for 13 weeks
Summary of the method: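 After 13 weeks of daily gavage (test compound, aqueous pH 7; 6 mice/group), liver was homogenised 10% w/v in Tris-KCl, pH 7.4. Homogenate was incubated with 45 nmol cytochrome c in PBS, pH 7.2, for 15 min at 37°C. The reaction was stopped on ice and centrifuged, and the supernatant was read at 550 nm. Values were converted with ε 2.1 × 10^4 M−1 cm−1 to nmol reduced/min/mg Lowry protein; regression was against dose.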

[3] = tested on: lipid peroxidation (LP) in the livers of mice; assay: lipid peroxidation; assay type: in vivo, B6C3F1 male mice; conditions: for slope of regression LP vs Dose: LP as nmoles TBARS/mg protein, dose mg/kg/day; for effect on LP in livers: gavage daily for 13 weeks; for intercept of regression LP vs Dose: regression analysis
Summary of the method: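 Mice (6/group) received daily gavage of test compound (pH 7 aqueous) for 13 weeks and were killed 24 hr post-dose. A 10% w/v liver homogenate in Tris-KCl (pH 7.4) was mixed with 1% phosphoric acid, 0.6% thiobarbituric acid and butylated hydroxyanisole, then heated at 100°C for 45 min. TBARS were extracted into n-butanol and read at 535 nm (ε 1.556 × 10^5 M−1 cm−1), normalised to Lowry protein. Means ± S.D. are reported; regression was against dose.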

[4] = tested on: DNA single strand breaks in the livers of mice; assay: DNA single strand breaks; assay type: in vivo, B6C3F1 male mice; conditions: for intercept of regression DNA-SSBs vs Dose / slope of regression DNA-SSBs vs Dose: DNA-SSBs as elution rate constant k; for slope of regression DNA-SSBs vs Dose: dose mg/kg/day; for effect on DNA SSB in livers: gavage daily for 13 weeks
Summary of the method: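 Male B6C3F1 mice (6/group) were gavaged daily for 13 weeks with test compound in distilled water (pH 7) and killed 24 hr after the last dose. Liver was homogenised 25% w/v in KCl/NaCl/spermine/spermidine/sucrose/EDTA/EGTA/Tris/PMSF/2-mercaptoethanol buffer and spun at 3000 g to get nuclei. These were lysed on 5 µm filters (2% SDS, 25 mM EDTA, pH 10.3, 20 min), then eluted at pH 12.3 into seven 3 ml fractions. DNA was read by diaminobenzoic acid fluorescence (436/521 nm). k = −2.3 × slope of log10 %DNA retained vs eluate volume.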

[5] = 410 mg DCA/kg/day, subchronic studies; ref Hassoun et al, 2010a; cited from earlier work
liver = conditions: subchronic studies; ref Hassoun et al. 2010a; cited from earlier work
[6] = tested on: cytochrome c reduction in liver homogenates; conditions: SOD added to assay mixture of liver homogenate; ref Hassoun and Dey, 2008; cited from earlier work

Row | Compound | Liver/body weight ratio ([1]; DCA 7.5 mg/kg/day by gavage for 13 weeks) | Liver/body weight ratio ([1]; DCA 15 mg/kg/day by gavage for 13 weeks) | Liver/body weight ratio ([1]; DCA 30 mg/kg/day by gavage for 13 weeks) | slope of regression SA vs Dose [2] | effect on SA production in livers [2] | slope of regression LP vs Dose [3] | effect on LP in livers [3] | intercept of regression LP vs Dose [3] [nmoles TBARS/mg protein] | intercept of regression DNA-SSBs vs Dose [4] | slope of regression DNA-SSBs vs Dose [4] | effect on DNA SSB in livers [4] | increase in liver/body weight ratio associated with hepatomegaly [5] [fold] | threshold dose for hepatotoxicity (liver) [mg/kg/day] | Liver/body weight ratio ([1]; TCA 12.5 mg/kg/day by gavage for 13 weeks) | Liver/body weight ratio ([1]; TCA 25 mg/kg/day by gavage for 13 weeks) | Liver/body weight ratio ([1]; TCA 50 mg/kg/day by gavage for 13 weeks) | inhibition of cytochrome c reduction [6] [%]
1 | O=C(O)C(Cl)Cl [DCA, sodium dichloroacetate] | 0.054 ± 0.009 | 0.051 ± 0.002 | 0.053 ± 0.007 | 0.1036 | dose-dependent increases | 0.2041 | dose-dependent increases | 1.185 | 0.00215 | 0.000201 | dose-dependent increases | 1.3 | 154 |  |  |  | 
2 | O=C(O)C(Cl)(Cl)Cl [TCA, sodium trichloroacetate] |  |  |  | 0.0237 | dose-dependent increases | 0.0631 | dose-dependent increases | 0.870 | 0.00152 | 0.000052 | dose-dependent increases |  | 410 | 0.057 ± 0.003 | 0.055 ± 0.005 | 0.049 ± 0.005 | 
3 | superoxide dismutase [SOD] |  |  |  |  |  |  |  |  |  |  |  |  |  |  |  |  | 91.1
